From ChEMBL document CHEMBL4190248, “Synthesis and evaluation of N-heteroaromatic ring-based analogs of piperlongumine as potent anticancer agents” (Eur J Med Chem, 2017)
In brackets after ≈: the same amount, converted by molar mass. Activity calls are given as the source filed them. No cut-off for these calls is given here.

Columns and labels:
HCT-116 [1] = assay: Antiproliferative activity against human HCT116 cells at 10 uM after 72 hrs by MTT assay; assay type: functional, cell-based
[2] = Aqueous solubility of the compound in pure water by HPLC analysis; assay type: physicochemical
In short: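 Solubility was measured in pure water by HPLC on a C18 column using acetonitrile–water 60/40 (v/v) at 1.0 mL/min, with detection at 254 nm, in triplicate.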

A549 = assay: Antiproliferative activity against human A549 cells at 10 uM after 72 hrs by MTT assay; assay type: functional, cell-based
HCT-116 [3] = assay: Antiproliferative activity against human HCT116 cells after 72 hrs by MTT assay; assay type: functional, cell-based; conditions: HCT-116, 72 h
K562 = assay: Antiproliferative activity against human K562 cells at 10 uM after 72 hrs by MTT assay; assay type: functional, cell-based
HCT-116 [4] = assay: Antitumor activity against human HCT116 cells xenografted in BALB/c nude mouse assessed as reduction in tumor weight at 5 mg/kg, ip administered daily for 21 days; assay type: functional; parameters: scale not given: the % may be the effect or the level left
In short: (§1)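 Male BALB/c nude mice, 3–5 weeks old, received 1×10^7 HCT-116 cells subcutaneously. Once tumors reached about 75 mm³, mice were randomized to groups of 8 and given 5 mg/kg intraperitoneally once daily for 21 days. Body weight was followed over time. At sacrifice, tumors were weighed, and inhibition (%) = (Wcontrol − Wtreated)/Wcontrol × 100. Data are mean ± SD.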

Mus musculus [5] = assay: Toxicity in nude BALB/c mouse xenografted with human HCT116 cells assessed as effect on kidney size at 5 mg/kg, ip administered daily for 21 days; assay type: organism-based; conditions: in vivo, 504 h
In short: (§2)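 HCT-116 xenografts (1×10^7 cells s.c.) were grown in male BALB/c nude mice, 3–5 weeks old, to about 75 mm³. Mice (n = 8 per group) then received 5 mg/kg i.p. daily for 21 days. Liver, kidney, lung and heart were examined for size and morphology against vehicle-treated controls.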

[6] = Cytotoxicity against human CCD-841 cells assessed as reduction in cell viability after 72 hrs by MTT assay; assay type: cell-based; conditions: CCD-841, 72 h
In short: (§3)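 Cells were cultured overnight in RPMI 1640 + 10% FBS, then treated in triplicate with vehicle or compound across the indicated concentrations for 72 h. MTT was added for the final 4 h, formazan was dissolved in DMSO, and absorbance was read at 570 nm. Inhibition rate = (1 − OD treated/OD control) × 100%, and the IC50 was derived from it.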

Mus musculus [7] = assay: Toxicity in nude BALB/c mouse xenografted with human HCT116 cells assessed as effect on liver size at 5 mg/kg, ip administered daily for 21 days; assay type: organism-based; conditions: in vivo, 504 h; in short: as §2
[8] = Induction of intracellular ROS generation in human CCD-841 cells at 10 uM after 3 hrs by DCFH-DA-dye based fluorescence microscopy; assay type: cell-based
In short: (§4)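 Cells were treated in triplicate with 10 µM compound or with vehicle DMSO (0.1%, v/v) for 3 h. Intracellular ROS was detected with a fluorescent probe, the legend citing DCFH-DA and the methods citing dihydroethidium (300/610 nm). Signals were read on a fluorescence microplate reader and imaged by fluorescence microscopy.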

Mus musculus [9] = assay: Toxicity in nude BALB/c mouse xenografted with human HCT116 cells assessed as effect on heart morphology at 5 mg/kg, ip administered daily for 21 days; assay type: organism-based; conditions: in vivo, 504 h; in short: as §2
Mus musculus [10] = assay: Toxicity in nude BALB/c mouse xenografted with human HCT116 cells assessed as reduction in body weight at 5 mg/kg, ip administered daily for 21 days; assay type: organism-based; conditions: in vivo, 504 h; in short: as §1
HCT-116 [11] = assay: Induction of intracellular ROS generation in human HCT116 cells at 10 uM after 3 hrs by DCFH-DA-dye based fluorescence microscopy; assay type: functional, cell-based; in short: as §4
Mus musculus [12] = assay: Toxicity in nude BALB/c mouse xenografted with human HCT116 cells assessed as effect on liver morphology at 5 mg/kg, ip administered daily for 21 days; assay type: organism-based; conditions: in vivo, 504 h; in short: as §2
Mus musculus [13] = assay: Toxicity in nude BALB/c mouse xenografted with human HCT116 cells assessed as effect on lung morphology at 5 mg/kg, ip administered daily for 21 days; assay type: organism-based; conditions: in vivo, 504 h; in short: as §2
Mus musculus [14] = assay: Toxicity in nude BALB/c mouse xenografted with human HCT116 cells assessed as effect on heart size at 5 mg/kg, ip administered daily for 21 days; assay type: organism-based; conditions: in vivo, 504 h; in short: as §2
HT-29 = assay: Antiproliferative activity against human HT-29 cells after 72 hrs by MTT assay; assay type: functional, cell-based; conditions: HT-29, 72 h; in short: as §3
Mus musculus [15] = assay: Toxicity in nude BALB/c mouse xenografted with human HCT116 cells assessed as effect on kidney morphology at 5 mg/kg, ip administered daily for 21 days; assay type: organism-based; conditions: in vivo, 504 h; in short: as §2
HCT-8 = assay: Antiproliferative activity against human HCT8 cells after 72 hrs by MTT assay; assay type: functional, cell-based; conditions: HCT-8, 72 h; in short: as §3
[16] = Aqueous solubility of the compound in PBS buffer at pH 5 by HPLC analysis; assay type: physicochemical
Mus musculus [17] = assay: Toxicity in nude BALB/c mouse xenografted with human HCT116 cells assessed as effect on lung size at 5 mg/kg, ip administered daily for 21 days; assay type: organism-based; conditions: in vivo, 504 h; in short: as §2

Structure (SMILES) | Activity (HCT-116 [1]) | solubility [2] [µg/mL] | Activity (A549) | IC50 (HCT-116 [3]) [µM] | Activity (K562) | also measured
O=C1C=CCCN1C(=O)/C=C/c1ccc2ccccc2n1 | Active | 2.41 (≈ 8.66 µM) | Active | 0.93 | Active | 
Cc1cnc(/C=C/C(=O)N2CCC=CC2=O)cn1 | Active | 47.9 (≈ 197 µM) | Active | 7.95 | Active | 
O=C1C=CCCN1C(=O)/C=C/c1ccccn1 |  | 40.4 (≈ 177 µM) |  |  |  | 
O=C1C=CCCN1C(=O)/C=C/c1cccnc1 |  | 45.3 (≈ 198 µM) |  |  |  | 
O=C1C=CCCN1C(=O)/C=C/c1cnc2ccccc2c1 | Active | 1.95 (≈ 7.01 µM) | Active | 8.17 | Active | 
O=C1C=CCCN1C(=O)/C=C/c1ccncc1 | Active | 46.2 (≈ 202 µM) | Active | 7.05 | Active | 
Cc1nccnc1/C=C/C(=O)N1CCC=CC1=O | Active | 48.2 (≈ 198 µM) | Active | 8.9 | Active | 
COc1cc(/C=C/C(=O)N2CCC=CC2=O)cc(OC)c1OC [PIPLARTINE] | Active | 1.63 (≈ 5.14 µM) | Active |  | Active | Activity (HCT-116 [4]): 53%
O=C(/C=C/c1ccc2ccccc2n1)N1CCC=C(Cl)C1=O | Active |  |  | 0.47 |  | Activity (Mus musculus [5]): Non-Toxic; IC50 [6]: 50.8 µM; Activity (Mus musculus [7]): Non-Toxic; Activity [8]: Non-Toxic; Activity (HCT-116 [4]): 52%; Activity (Mus musculus [9]): Non-Toxic; Activity (Mus musculus [10]): Non-Toxic; Activity (HCT-116 [11]): Active; Activity (Mus musculus [12]): Non-Toxic; Activity (Mus musculus [13]): Non-Toxic; Activity (Mus musculus [14]): Non-Toxic; IC50 (HT-29): 0.92 µM; Activity (Mus musculus [15]): Non-Toxic; IC50 (HCT-8): 1.79 µM; solubility [16]: 1990 µg/mL (≈ 6370 µM); Activity (Mus musculus [17]): Non-Toxic
O=C1C=CCCN1C(=O)/C=C/c1cnccn1 | Active | 59.8 (≈ 261 µM) | Active | 3.19 | Active | 
